Results as given in ChEMBL document CHEMBL2046372, “Design and synthesis of pyrrolo[3,2-d]pyrimidine human epidermal growth factor receptor 2 (HER2)/epidermal growth factor receptor (EGFR) dual inhibitors: exploration of novel back-pocket binders” (J Med Chem, 2012).

How the values were obtained:
Aurora kinase B = Aurora kinase B (Homo sapiens, UniProt Q96GD4); assay: Inhibition of N-terminal 6xHis tagged Aurora B kinase expressed using baculovirus expression system using [gamma-33P]ATP
[1] = target: Fibroblast growth factor receptor 1 (Homo sapiens, UniProt P11362); assay: Inhibition of FGFR1 using ATP preincubated with compound for 5 mins measured after 10 mins
[2] = target: Fibroblast growth factor receptor 3 (Homo sapiens, UniProt P22607); assay: Inhibition of FGFR3 using ATP preincubated with compound for 5 mins measured after 10 mins
Sequence of Fibroblast growth factor receptor 3 (P22607 whole entry): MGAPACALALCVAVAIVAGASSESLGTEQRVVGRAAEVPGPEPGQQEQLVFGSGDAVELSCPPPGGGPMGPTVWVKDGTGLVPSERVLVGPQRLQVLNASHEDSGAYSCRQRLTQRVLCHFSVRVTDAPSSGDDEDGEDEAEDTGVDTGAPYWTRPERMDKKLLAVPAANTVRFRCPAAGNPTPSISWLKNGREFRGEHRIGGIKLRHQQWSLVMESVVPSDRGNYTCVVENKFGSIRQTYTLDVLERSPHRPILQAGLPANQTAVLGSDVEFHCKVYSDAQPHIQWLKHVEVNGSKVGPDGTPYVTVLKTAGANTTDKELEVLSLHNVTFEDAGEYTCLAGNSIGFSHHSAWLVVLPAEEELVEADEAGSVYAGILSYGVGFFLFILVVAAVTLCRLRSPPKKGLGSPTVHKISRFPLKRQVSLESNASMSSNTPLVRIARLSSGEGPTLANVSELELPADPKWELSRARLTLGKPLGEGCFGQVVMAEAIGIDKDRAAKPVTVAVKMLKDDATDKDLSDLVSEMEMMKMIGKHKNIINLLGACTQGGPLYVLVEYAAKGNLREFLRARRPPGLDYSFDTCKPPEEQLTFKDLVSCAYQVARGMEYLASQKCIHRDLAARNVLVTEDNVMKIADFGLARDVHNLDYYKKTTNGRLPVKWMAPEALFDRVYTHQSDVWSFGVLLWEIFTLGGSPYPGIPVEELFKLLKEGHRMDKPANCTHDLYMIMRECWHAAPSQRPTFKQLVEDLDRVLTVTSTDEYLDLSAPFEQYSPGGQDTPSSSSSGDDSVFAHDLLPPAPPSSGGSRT

[3] = target: Vascular endothelial growth factor receptor 2 (Homo sapiens, UniProt P35968); assay: Inhibition of N-terminus FLAG-tagged VEGFR2 expressed using baculovirus infection system after 10 mins
[4] = target: Vascular endothelial growth factor receptor 1 (Homo sapiens, UniProt P17948); assay: Inhibition of VEGFR1 using ATP preincubated with compound for 5 mins measured after 5 mins
[5] = target: Platelet-derived growth factor receptor alpha (Homo sapiens, UniProt P16234); assay: Inhibition of PDGFRalpha using ATP measured after 30 mins
[6] = target: Platelet-derived growth factor receptor beta (Homo sapiens, UniProt P09619); assay: Inhibition of PDGFRbeta using ATP measured after 60 mins
[7] = target: Mast/stem cell growth factor receptor Kit (Homo sapiens, UniProt P10721); assay: Inhibition of c-kit using ATP measured after 20 mins
[8] = target: Cytoplasmic tyrosine-protein kinase BMX (Homo sapiens, UniProt P51813); assay: Inhibition of BMX using ATP measured after 10 mins
[9] = target: Tyrosine-protein kinase ZAP-70 (Homo sapiens, UniProt P43403); assay: Inhibition of ZAP70 using ATP measured after 10 mins
[10] = target: Insulin-like growth factor 1 receptor (Homo sapiens, UniProt P08069); assay: Inhibition of IGFR1 using ATP measured after 20 mins
Sequence of Insulin-like growth factor 1 receptor (P08069 31-736 limits assumed): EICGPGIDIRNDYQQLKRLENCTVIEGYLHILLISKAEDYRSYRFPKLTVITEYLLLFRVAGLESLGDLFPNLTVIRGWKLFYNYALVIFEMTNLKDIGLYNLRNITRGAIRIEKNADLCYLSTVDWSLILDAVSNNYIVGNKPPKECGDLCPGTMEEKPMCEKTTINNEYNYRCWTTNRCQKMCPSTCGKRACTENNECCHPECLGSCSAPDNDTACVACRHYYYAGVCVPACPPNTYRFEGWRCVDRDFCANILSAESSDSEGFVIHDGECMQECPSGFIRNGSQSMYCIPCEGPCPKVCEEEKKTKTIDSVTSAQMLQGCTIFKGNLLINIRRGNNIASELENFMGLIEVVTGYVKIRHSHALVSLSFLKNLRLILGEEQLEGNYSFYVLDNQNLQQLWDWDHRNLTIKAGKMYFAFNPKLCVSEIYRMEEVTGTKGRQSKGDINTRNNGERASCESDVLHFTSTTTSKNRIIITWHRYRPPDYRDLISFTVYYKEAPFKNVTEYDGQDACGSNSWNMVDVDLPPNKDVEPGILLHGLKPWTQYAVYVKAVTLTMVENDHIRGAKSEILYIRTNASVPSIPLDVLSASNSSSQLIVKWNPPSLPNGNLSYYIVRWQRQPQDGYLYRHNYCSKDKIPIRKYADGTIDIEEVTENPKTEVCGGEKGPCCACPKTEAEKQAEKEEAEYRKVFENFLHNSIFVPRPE
Sequence of Insulin-like growth factor 1 receptor (P08069 741-1367 limits assumed): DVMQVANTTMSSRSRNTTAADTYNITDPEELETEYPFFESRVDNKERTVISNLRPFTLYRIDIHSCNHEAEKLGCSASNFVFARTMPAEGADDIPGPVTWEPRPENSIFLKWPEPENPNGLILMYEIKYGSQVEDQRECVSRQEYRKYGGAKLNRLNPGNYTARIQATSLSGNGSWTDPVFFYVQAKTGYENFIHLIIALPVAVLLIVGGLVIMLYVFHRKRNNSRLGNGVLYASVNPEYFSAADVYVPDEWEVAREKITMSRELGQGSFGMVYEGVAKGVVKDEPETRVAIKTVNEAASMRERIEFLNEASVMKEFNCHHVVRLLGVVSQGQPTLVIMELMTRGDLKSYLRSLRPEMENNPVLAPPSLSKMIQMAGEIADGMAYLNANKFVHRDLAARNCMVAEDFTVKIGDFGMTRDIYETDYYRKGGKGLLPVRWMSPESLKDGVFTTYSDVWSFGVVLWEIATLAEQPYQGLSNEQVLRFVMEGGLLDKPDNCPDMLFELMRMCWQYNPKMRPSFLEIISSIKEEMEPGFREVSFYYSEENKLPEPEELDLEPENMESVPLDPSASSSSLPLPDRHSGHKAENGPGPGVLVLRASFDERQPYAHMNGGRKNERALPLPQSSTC

[11] = target: Mitogen-activated protein kinase 14 (Homo sapiens, UniProt Q16539); assay: Inhibition of N-terminus FLAG-tagged p38alpha expressed in baculovirus expression system using [gamma-33P]-ATP measured after 60 mins by scintillation counting
Sequence of Mitogen-activated protein kinase 14 (Q16539 whole entry): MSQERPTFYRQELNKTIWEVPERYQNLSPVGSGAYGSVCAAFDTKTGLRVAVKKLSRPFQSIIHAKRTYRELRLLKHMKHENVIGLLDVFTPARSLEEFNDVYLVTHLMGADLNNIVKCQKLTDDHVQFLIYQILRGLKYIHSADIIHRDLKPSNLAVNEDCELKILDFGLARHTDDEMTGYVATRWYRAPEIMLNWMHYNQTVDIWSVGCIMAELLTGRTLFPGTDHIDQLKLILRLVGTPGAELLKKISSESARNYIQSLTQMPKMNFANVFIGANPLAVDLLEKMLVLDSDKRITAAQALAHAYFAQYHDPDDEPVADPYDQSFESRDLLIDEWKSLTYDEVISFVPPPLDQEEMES

[12] = target: Mitogen-activated protein kinase 3 (Homo sapiens, UniProt P27361); assay: Inhibition of N-terminus FLAG-tagged Erk1 expressed in baculovirus expression system using [gamma-33P]-ATP measured after 60 mins by scintillation counting
Sequence of Mitogen-activated protein kinase 3 (P27361 whole entry): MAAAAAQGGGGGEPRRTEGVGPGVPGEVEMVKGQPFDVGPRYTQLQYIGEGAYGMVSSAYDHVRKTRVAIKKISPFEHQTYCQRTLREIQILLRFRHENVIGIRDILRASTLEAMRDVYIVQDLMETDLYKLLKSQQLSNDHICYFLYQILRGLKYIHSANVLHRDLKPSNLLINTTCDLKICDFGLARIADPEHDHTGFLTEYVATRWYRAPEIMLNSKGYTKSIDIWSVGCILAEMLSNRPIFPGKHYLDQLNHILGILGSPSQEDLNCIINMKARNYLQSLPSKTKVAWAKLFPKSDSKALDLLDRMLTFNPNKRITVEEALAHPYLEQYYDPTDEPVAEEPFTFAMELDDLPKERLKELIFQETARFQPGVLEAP

[13] = target: Serine/threonine-protein kinase B-raf (Homo sapiens, UniProt P15056); assay: Inhibition of N-terminus FLAG-tagged B-raf expressed in baculovirus expression system using [gamma-33P]-ATP measured after 60 mins by scintillation counting
[14] = target: Mitogen-activated protein kinase kinase kinase 5 (Homo sapiens, UniProt Q99683); assay: Inhibition of N-terminus FLAG-tagged ASK1 expressed in baculovirus expression system using [gamma-33P]-ATP measured after 60 mins by scintillation counting
[15] = target: Protein kinase C theta type (Homo sapiens, UniProt Q04759); assay: Inhibition of N-terminus FLAG-tagged PKCtheta expressed in baculovirus expression system using [gamma-33P]-ATP measured after 60 mins by scintillation counting
[16] = target: Serine/threonine-protein kinase PLK1 (Homo sapiens, UniProt P53350); assay: Inhibition of N-terminus FLAG-tagged PLK1 expressed in baculovirus expression system using [gamma-33P]-ATP measured after 60 mins by scintillation counting
Sequence of Serine/threonine-protein kinase PLK1 (P53350 whole entry): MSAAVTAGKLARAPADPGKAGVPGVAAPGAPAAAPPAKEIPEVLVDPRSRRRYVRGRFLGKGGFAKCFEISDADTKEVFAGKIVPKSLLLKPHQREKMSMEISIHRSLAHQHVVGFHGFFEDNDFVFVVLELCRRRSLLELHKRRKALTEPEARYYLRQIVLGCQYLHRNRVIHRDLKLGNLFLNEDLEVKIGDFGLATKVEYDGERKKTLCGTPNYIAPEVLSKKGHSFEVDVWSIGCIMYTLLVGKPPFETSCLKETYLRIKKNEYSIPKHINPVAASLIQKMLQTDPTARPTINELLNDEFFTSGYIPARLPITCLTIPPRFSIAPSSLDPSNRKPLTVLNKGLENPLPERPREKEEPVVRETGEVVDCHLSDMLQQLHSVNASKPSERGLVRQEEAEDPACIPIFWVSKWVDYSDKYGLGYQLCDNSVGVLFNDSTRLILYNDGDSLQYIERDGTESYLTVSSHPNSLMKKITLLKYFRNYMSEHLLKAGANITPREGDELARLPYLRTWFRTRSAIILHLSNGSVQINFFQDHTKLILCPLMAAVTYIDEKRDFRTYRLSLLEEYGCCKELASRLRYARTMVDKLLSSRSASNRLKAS

[17] = target: Mitogen-activated protein kinase 8 (Homo sapiens, UniProt P45983); assay: Inhibition of N-terminus FLAG-tagged JNK1 expressed in baculovirus expression system using [gamma-33P]-ATP measured after 60 mins by scintillation counting
Sequence of Mitogen-activated protein kinase 8 (P45983 whole entry): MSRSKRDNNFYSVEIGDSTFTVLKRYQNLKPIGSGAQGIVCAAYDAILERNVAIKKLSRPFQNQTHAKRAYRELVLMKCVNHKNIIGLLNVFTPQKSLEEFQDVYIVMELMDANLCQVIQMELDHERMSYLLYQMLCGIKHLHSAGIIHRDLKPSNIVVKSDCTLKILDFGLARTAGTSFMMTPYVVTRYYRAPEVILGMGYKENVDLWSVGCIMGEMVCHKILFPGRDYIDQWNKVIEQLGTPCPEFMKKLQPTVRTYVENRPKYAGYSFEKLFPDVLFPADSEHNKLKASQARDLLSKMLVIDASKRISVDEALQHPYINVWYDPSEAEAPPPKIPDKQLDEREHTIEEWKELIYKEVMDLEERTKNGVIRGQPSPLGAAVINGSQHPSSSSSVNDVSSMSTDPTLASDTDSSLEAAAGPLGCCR

[18] = target: Dual specificity mitogen-activated protein kinase kinase 5 (Homo sapiens, UniProt Q13163); assay: Inhibition of N-terminus FLAG-tagged MEK5 expressed in baculovirus expression system using [gamma-33P]-ATP measured after 30 mins by scintillation counting
[19] = target: Glycogen synthase kinase-3 beta (Homo sapiens, UniProt P49841); assay: Inhibition of N-terminus FLAG-tagged GSK3beta expressed in baculovirus expression system using [gamma-33P]-ATP measured after 30 mins by scintillation counting
[20] = target: Dual specificity protein kinase TTK (Homo sapiens, UniProt P33981); assay: Inhibition of N-terminus FLAG-tagged TTK expressed in baculovirus expression system using [gamma-33P]-ATP measured after 60 mins by scintillation counting
[21] = target: Inhibitor of nuclear factor kappa-B kinase subunit beta (Homo sapiens, UniProt O14920); assay: Inhibition of C-terminus FLAG-tagged IKKbeta expressed in baculovirus expression system using [gamma-33P]-ATP measured after 30 mins by scintillation counting
[22] = target: Mitogen-activated protein kinase kinase kinase 1 (Homo sapiens, UniProt Q13233); assay: Inhibition of C-terminus FLAG-tagged MEKK1 expressed in baculovirus expression system using [gamma-33P]-ATP measured after 60 mins by scintillation counting
Focal adhesion kinase 1 = Focal adhesion kinase 1 (Homo sapiens, UniProt Q05397); assay: Inhibition of FAK using ATP measured after 60 mins
[23] = Antitumor activity against human 4-1ST cells overexpressing HER2 gene xenografted in nude mouse assessed as tumor growth regression at 50 mg/kg, po BID for 14 days relative to control; format: functional
Summary of the method: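 Oral dosing at 50 mg/kg in mice bearing 4-1ST (HER2-overexpressing) tumor xenografts. Efficacy was expressed as tumor/control ratio (T/C). Significance versus control at day 14 was tested by one-tailed Shirley–Williams test.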

CAL-27 = assay: Antitumor activity against human CAL27 cells overexpressing EGFR gene xenografted in nude mouse assessed as tumor growth regression at 100 mg/kg, po BID for 14 days relative to control; format: functional
Summary of the method: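 CAL27 human head and neck cancer (EGFR-overexpressing) xenografts in mice were dosed orally at 100 mg/kg. Efficacy was expressed as tumor/control ratio (T/C) against vehicle control.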

[24] = target: Receptor tyrosine-protein kinase erbB-2 (Homo sapiens, UniProt P04626); assay: Inhibition of N-terminus peptide-tagged human recombinant HER2 expressed using baculovirus infection system using [gamma-33P]-ATP preincubated with compound for 5 mins measured after 10 mins by scintillation counting
BT-474 = assay: Growth inhibition of human BT474 cells overexpressing HER2 gene after 5 days; format: functional; conditions: BT-474, 120 h
[25] = Metabolic stability in mouse liver microsomes at 1 umol/L after 20 mins by HPLC analysis; format: ADME, Microsome; conditions: read-out: Stability
[26] = Metabolic stability in human liver microsomes at 1 umol/L after 20 mins by HPLC analysis; format: ADME, Microsome; conditions: read-out: Stability
CYP3A4 = CYP3A4 (Homo sapiens, UniProt P08684); assay: Inhibition of CYP3A4 at 10 uM after 15 mins; format: ADME
Sequence of CYP3A4 (P08684 whole entry): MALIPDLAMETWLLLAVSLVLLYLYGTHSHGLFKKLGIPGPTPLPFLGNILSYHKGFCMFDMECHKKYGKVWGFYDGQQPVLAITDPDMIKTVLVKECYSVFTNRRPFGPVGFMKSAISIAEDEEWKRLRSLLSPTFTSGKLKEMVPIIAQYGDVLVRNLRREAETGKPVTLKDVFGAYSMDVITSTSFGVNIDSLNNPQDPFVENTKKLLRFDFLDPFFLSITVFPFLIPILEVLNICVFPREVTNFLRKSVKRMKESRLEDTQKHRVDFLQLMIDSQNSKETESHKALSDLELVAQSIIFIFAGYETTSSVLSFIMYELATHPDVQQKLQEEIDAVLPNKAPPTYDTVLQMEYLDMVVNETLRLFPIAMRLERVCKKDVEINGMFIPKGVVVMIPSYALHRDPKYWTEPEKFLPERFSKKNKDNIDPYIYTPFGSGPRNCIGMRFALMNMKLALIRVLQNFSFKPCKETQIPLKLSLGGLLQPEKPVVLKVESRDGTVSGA

[27] = target: Receptor tyrosine-protein kinase erbB-4 (Homo sapiens, UniProt Q15303); assay: Inhibition of N-terminus peptide-tagged human recombinant HER4 expressed using baculovirus infection system using [gamma-33P]-ATP preincubated with compound for 5 mins measured after 10 mins by scintillation counting
[28] = target: Tyrosine-protein kinase Lck (Homo sapiens, UniProt P06239); assay: Inhibition of LCK using ATP preincubated with compound for 5 mins measured after 30 mins
[29] = target: Hepatocyte growth factor receptor (Homo sapiens, UniProt P08581); assay: Inhibition of c-Met using ATP preincubated with compound for 5 mins measured after 10 mins
[30] = target: Dual specificity mitogen-activated protein kinase kinase 1 (Homo sapiens, UniProt Q02750); assay: Inhibition of N-terminus GST -fused MEK1 expressed using baculovirus infection system using [gamma-33P]ATP preincubated with compound for 5 mins measured after 30 mins by scintillation counting
[31] = target: T1, Tyrosine-protein kinase Lyn (Homo sapiens, UniProt P07948); assay: Inhibition of Lyn B using ATP preincubated with compound for 5 mins measured after 10 mins
T1 sequence (P07948 whole entry): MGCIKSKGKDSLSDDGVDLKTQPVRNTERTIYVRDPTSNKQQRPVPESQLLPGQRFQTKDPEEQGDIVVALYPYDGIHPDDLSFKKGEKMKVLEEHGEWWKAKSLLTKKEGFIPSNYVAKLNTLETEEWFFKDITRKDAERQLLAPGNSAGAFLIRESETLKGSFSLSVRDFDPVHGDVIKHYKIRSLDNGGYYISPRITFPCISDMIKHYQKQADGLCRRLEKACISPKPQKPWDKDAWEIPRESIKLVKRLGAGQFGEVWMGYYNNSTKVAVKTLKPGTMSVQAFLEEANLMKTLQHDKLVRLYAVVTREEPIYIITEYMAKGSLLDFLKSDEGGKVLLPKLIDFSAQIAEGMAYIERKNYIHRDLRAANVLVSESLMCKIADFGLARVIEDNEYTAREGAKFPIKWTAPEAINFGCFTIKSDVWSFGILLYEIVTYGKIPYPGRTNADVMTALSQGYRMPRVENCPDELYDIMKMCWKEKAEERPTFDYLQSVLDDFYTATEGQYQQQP

Angiopoietin-1 receptor = Angiopoietin-1 receptor (Homo sapiens, UniProt Q02763); assay: Inhibition of TIE2 using ATP preincubated with compound for 5 mins measured after 10 mins
[32] = target: Tyrosine-protein kinase CSK (Homo sapiens, UniProt P41240); assay: Inhibition of CSK using ATP preincubated with compound for 5 mins measured after 10 mins
[33] = target: T1, Tyrosine-protein kinase Lyn; assay: Inhibition of Lyn A using ATP preincubated with compound for 5 mins measured after 10 mins
[34] = target: Proto-oncogene tyrosine-protein kinase Src (Homo sapiens, UniProt P12931); assay: Inhibition of Src using ATP preincubated with compound for 5 mins measured after 10 mins

CC(C)(N)C(=O)NCCn1ccc2ncnc(Nc3ccc(Oc4cccc5sncc45)c(Cl)c3)c21 gave an IC50 (Aurora kinase B) of over 10 µM, an IC50 [1] of over 10 µM and an IC50 [2] of over 10 µM. For the same compound, the IC50 [3] was over 10 µM, the IC50 [4] was over 10 µM and the IC50 [5] was over 10 µM. For the same compound, the IC50 [6] was over 10 µM, the IC50 [7] was over 10 µM and the IC50 [8] was over 10 µM. For the same compound, the IC50 [9] was over 10 µM, the IC50 [10] was over 10 µM and the IC50 [11] was over 10 µM. The IC50 [12] was over 10 µM, the IC50 [13] was over 10 µM and the IC50 [14] was over 10 µM. For the same compound, the IC50 [15] was over 10 µM, the IC50 [16] was over 10 µM and the IC50 [17] was over 10 µM. The IC50 [18] was over 10 µM, the IC50 [19] was over 10 µM and the IC50 [20] was over 10 µM. It also gave an IC50 [21] of over 10 µM, an IC50 [22] of over 10 µM and an IC50 (Focal adhesion kinase 1) of over 10 µM. It also gave a T/C [23] of -23%, a T/C (CAL-27) of -30% and an IC50 [24] of 0.00098 µM. The GI50 (BT-474) was 0.002 µM, the microsomal CLint at 1 µM [25] was 77 µL/min/mg and the microsomal CLint at 1 µM [26] was 88 µL/min/mg. The inhibition at 0.25 h, 10 µM (CYP3A4) was 21.2%, the IC50 [27] was 0.079 µM and the IC50 [28] was 1.7 µM. The IC50 [29] was 1.8 µM, the IC50 [30] was 2.1 µM and the IC50 [31] was 3 µM. The IC50 (Angiopoietin-1 receptor) was 3.2 µM, the IC50 [32] was 3.9 µM and the IC50 [33] was 7.1 µM. For the same compound, the IC50 [34] was 8.4 µM.
